Assay results collected from several papers.
Target: Ephrin type-A receptor 8 (EPHA8, Homo sapiens, UniProt P29322)
One construct used (P29322 28-1005): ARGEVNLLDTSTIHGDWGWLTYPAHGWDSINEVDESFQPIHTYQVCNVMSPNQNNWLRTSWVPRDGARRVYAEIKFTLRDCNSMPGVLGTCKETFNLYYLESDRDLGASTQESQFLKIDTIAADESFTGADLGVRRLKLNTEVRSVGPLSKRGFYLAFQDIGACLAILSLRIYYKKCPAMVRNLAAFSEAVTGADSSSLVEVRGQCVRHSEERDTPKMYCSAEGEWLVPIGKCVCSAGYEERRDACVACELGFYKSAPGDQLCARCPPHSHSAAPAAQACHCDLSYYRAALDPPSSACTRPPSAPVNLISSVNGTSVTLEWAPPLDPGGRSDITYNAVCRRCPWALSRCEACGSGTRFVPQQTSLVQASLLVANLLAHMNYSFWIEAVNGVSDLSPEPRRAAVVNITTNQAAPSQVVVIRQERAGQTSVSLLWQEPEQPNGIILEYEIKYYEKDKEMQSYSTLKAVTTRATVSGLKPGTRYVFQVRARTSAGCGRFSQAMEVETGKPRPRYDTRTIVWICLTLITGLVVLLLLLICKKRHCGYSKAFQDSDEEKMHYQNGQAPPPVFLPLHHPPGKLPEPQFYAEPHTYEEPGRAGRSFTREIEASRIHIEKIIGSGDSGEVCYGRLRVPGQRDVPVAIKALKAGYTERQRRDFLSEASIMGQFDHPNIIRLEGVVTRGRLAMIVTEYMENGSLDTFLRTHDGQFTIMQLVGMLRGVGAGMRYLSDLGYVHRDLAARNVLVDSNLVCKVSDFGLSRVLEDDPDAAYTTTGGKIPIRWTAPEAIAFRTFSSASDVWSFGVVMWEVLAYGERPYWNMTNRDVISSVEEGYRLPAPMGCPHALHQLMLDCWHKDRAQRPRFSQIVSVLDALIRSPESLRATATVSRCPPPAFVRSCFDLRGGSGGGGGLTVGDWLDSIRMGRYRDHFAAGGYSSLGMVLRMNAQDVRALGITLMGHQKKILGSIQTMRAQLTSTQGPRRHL

SMILES | observed | mode | technique | tested at | endpoint | value
O=C(NCc1ncc(C(F)(F)F)cc1Cl)c1ccc2c(c1)C1(CCS(=O)(=O)CC1)[C@@H](C1CC1)N2S(=O)(=O)c1ccc(F)cc1 | cell-free assay | – | competition with immobilised ligand | 1 µM | remaining binding | 100%
CCCS(=O)(=O)Nc1ccc(F)c(C(=O)c2c[nH]c3ncc(-c4ccc(Cl)cc4)cc23)c1F | enzyme activity | inhibitor | – | 1 µM | inhibition | < 20%
COc1cc2ncnc(Nc3ccc(Oc4ccccc4)cc3C)c2cc1OC | enzyme activity | inhibitor | – | 1 µM | inhibition | 21%
COc1cc(-c2cc(-c3ccc(N4CCNCC4)cc3)cnc2C)cc(OC)c1OC | enzyme activity | inhibitor | – | 0.1 µM | inhibition | 3%
CC(C)(C)c1nc(-c2cccc(NS(=O)(=O)c3c(F)cccc3F)c2F)c(-c2ccnc(N)n2)s1 | enzyme activity | inhibitor | radiometric | 1 µM | remaining activity | 105%
Cc1ccc(Nc2nccc(N(C)c3ccc4c(C)n(C)nc4c3)n2)cc1S(N)(=O)=O | enzyme activity | inhibitor | – | 10 µM | inhibition | 81%
CNC(=O)c1cc2c(Oc3ccc(NC(=O)C4(C(=O)Nc5ccc(F)cc5)CC4)cc3)ccnc2cc1OC | enzyme activity | inhibitor | radiometric | 1 µM | inhibition | 102%
O=C(Nc1cnn(-c2csc(C(=O)NC3COC3)c2)c1)Nc1ccccc1Cl | enzyme activity | inhibitor | – | 5 µM | remaining activity | 103%
Cc1ccc(NC(=O)c2ccc(C)c(C(F)(F)F)c2)cc1C#Cc1nn(C2CCC(O)CC2)c2ncnc(N)c12 (stereo not drawn) | cell-free assay | – | – | 10 µM | remaining signal | 2%
CCCOc1ccc(OC)c(F)c1C(=O)c1ccc(C(=O)N[C@@H]2CNC[C@H]2NC(=O)c2ccc3[nH]ncc3c2)cc1 | enzyme activity | inhibitor | – | 10 µM | remaining activity | 95%
C[C@H](NC(=O)c1cnc2n1[C@](C)(Cc1ccc(C#N)cc1)C(=O)N2c1cc(Cl)c(F)c(Cl)c1)C(=O)NC1(c2ccccn2)CC1 | cell-free assay | – | competition with immobilised ligand | 1 µM | remaining binding | 100%
CNC(=O)c1cc(Oc2ccc(NC(=O)Nc3ccc(Cl)c(C(F)(F)F)c3)cc2)ccn1 | enzyme activity | inhibitor | – | 0.3 µM | inhibition | 23%
O=C(NC[C@@H]1[C@H]2CN(C(=O)OCc3cc(C(F)(F)F)cc(C(F)(F)F)c3)C[C@@H]12)c1ccc2[nH]nnc2c1 | cell-free assay | – | competition with immobilised ligand | 1 µM | remaining binding | 100%
N#CCCc1ccc2c(c1)-c1[nH]c3ccc([N+](=O)[O-])cc3c1CC(=O)N2 | cell-free assay | – | – | 0.5 µM | remaining signal | 105%
CCCOc1ccc([C@H]2[C@H](C(=O)O)[C@@H](c3ccc4c(c3)OCO4)CN2CC(=O)Nc2c(CC)cccc2CC)cc1 | cell-free assay | – | competition with immobilised ligand | 1 µM | remaining binding | 98%
Cc1cc(NC(=O)c2cccc3cc(-c4cccc5[nH]nc(N)c45)ccc23)ccc1F | enzyme activity | inhibitor | – | 0.1 µM | activity vs control | 97%
CC/C(=N\NC(=O)NCc1cccc(O)c1)c1ccc(O)c(C)c1O | enzyme activity | inhibitor | – | 0.1 µM | inhibition | -0.5%
O=C(NCCCC1CCCCC1)c1ccc(CNC(=O)c2cnn(-c3ccccc3)c2C(F)(F)F)cc1 | cell-free assay | – | competition with immobilised ligand | 0.1 µM | remaining binding | 95%
Cc1ccc(C(=O)Nc2ccc(CN3CCN(C)CC3)c(C(F)(F)F)c2)cc1C#Cc1cnc2cccnn12 | cell-free assay | – | – | 23.5 nM | remaining signal | 0.9%
C[C@@]1(Cc2ccc(C#N)cc2)C(=O)N(c2cc(Cl)cc(Cl)c2)c2ncc(C(=O)NC3(c4nc(C5CCC5)no4)CC3)n21 | cell-free assay | – | competition with immobilised ligand | 1 µM | remaining binding | 100%
Clc1ccc(Nc2nnc(Cc3ccncc3)c3ccccc23)cc1 | cell-free assay | – | – | 0.5 µM | remaining signal | 100%
